Publication PMC8903075 (Biomaterials science, 2021)
≈ marks a conversion by molar mass, not a printed value.

Experiments:
[1] = tested on: methicillin-resistant S. epidermidis (MRSE) (RP62A); experiment: microbe, parasite or virus in culture; format: cell-based, Staphylococcus epidermidis; details: for MIC, Gram-positive, MRSE: methicillin-resistant (RP62A, 18 h)
E. coli (ATCC 25922) = experiment: microbe, parasite or virus in culture; format: cell-based; details: for MIC, Gram-negative, E. coli: ATCC 25922, 18 h
[2] = tested on: methicillin-resistant S. aureus (MRSA) (ATCC 33591); experiment: microbe, parasite or virus in culture; format: cell-based, Staphylococcus aureus; details: for MIC, Gram-positive, MRSA: ATCC 33591, 18 h
[3] = tested on: P. aeruginosa (ATCC 27853); experiment: microbe, parasite or virus in culture; format: cell-based, Pseudomonas aeruginosa; details: for MIC, Gram-negative, P. aeruginosa: ATCC 27853, 18 h
E. coli [4] = experiment: Bacterial membrane depolarization assay, DiSC3; format: cell-based; details: 1 × MIC, 2 × MIC and 4 × MIC; concentration-dependent; repeated three times with duplicates
E. coli [5] = experiment: Time-kill assay; format: cell-based; details: 2 × MIC; 1 × 10^6 CFU mL^−1; repeated three times
Outline: (§1)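 Bacteria grown overnight in TSB at 37 °C to mid-log phase and diluted to 1 × 10^6 CFU mL−1. Incubated with test compound at several concentrations, with suspensions plated on agar at set time points. Plates incubated 20 h at 37 °C before colony counting. Assay repeated three times.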

[6] = HPLC retention time as estimate of amphiphilicity; format: physicochemical; details: HPLC data of Table S2 in ESI, which is not in the material
MRSA [7] = format: cell-based, Staphylococcus aureus; details: 48 h, 0.094 μg mL^−1
E. coli [8] = format: cell-based; details: 48 h, 0.188 μg mL^−1
MRSA [9] = experiment: Bacterial membrane depolarization assay, DiSC3; format: cell-based, Staphylococcus aureus; details: 1 × MIC, 2 × MIC and 4 × MIC; concentration-dependent; repeated three times with duplicates
E. coli [10] = experiment: Fluorescence microscopy; format: cell-based; details: 12 μg mL^−1, 2 h, 37 °C
Outline: (§2)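 Mid-log cultures grown at 37 °C, diluted to 1 × 10^6 CFU mL−1, exposed to test compound for 2 h at 37 °C alongside untreated controls. Cells pelleted at 3000 rpm for 15 min at 4 °C and PBS-washed. Stained with DAPI (10 μg mL−1) for 15 min on ice in the dark, washed twice, then stained the same way with PI (5 μg mL−1). Imaged under oil immersion.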

MRSA [11] = experiment: Fluorescence microscopy; format: cell-based, Staphylococcus aureus; details: 12 μg mL^−1, 2 h, 37 °C
Outline: as §2

E. coli [12] = experiment: Outer membrane permeability assay; format: cell-based; details: 1 × MIC; 37 °C, 1 h; percent uptake relative to 16 mM melittin
MRSA [13] = experiment: Time-kill assay; format: cell-based, Staphylococcus aureus; details: 1 × 10^6 CFU mL^−1, repeated three times
Outline: as §1

E. coli [14] = experiment: Transmission electron microscopy; format: cell-based; details: 12 μg mL^−1, 2 h, TSB, 37 °C
Outline: (§3)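 Mid-log bacteria exposed to test compound in TSB for 2 h at 37 °C, with untreated samples as controls. Cells pelleted at 3000 rpm for 15 min, washed four times in PBS, resuspended in deionized water. A drop placed on carbon-coated Cu grids, excess blotted off, dried about 1 h. Imaged by TEM at 60 kV.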

MRSA [15] = experiment: Transmission electron microscopy; format: cell-based, Staphylococcus aureus; details: 12 μg mL^−1, 2 h, TSB, 37 °C
Outline: as §3

CCCCCCCCCCCC(=O)NCCCC[C@H](NC(=O)c1cc(NC(=O)CN(C[C@H](CCCCN)NC(=O)[C@@H](N)CCCCN)S(=O)(=O)c2ccccc2)cc(NC(=O)CN(C[C@H](CCCCN)NC(=O)[C@@H](N)CCCCN)S(=O)(=O)c2ccccc2)c1)C(N)=O [Compound 1]
MIC, Gram-positive, MRSE [1]: 3 to 6 µg/mL | MIC, Gram-negative, E. coli (E. coli (ATCC 25922)): 3 to 6 µg/mL | MIC, Gram-positive, MRSA [2]: 3 to 6 µg/mL | MIC, Gram-negative, P. aeruginosa [3]: 6 to 12.5 µg/mL

CCCCCCCCCCCCCCCC(=O)NCCCC[C@H](NC(=O)c1cc(NC(=O)CN(C[C@H](CCCCN)NC(=O)[C@@H](N)CCCCN)S(=O)(=O)c2ccccc2)cc(NC(=O)CN(C[C@H](CCCCN)NC(=O)[C@@H](N)CCCCN)S(=O)(=O)c2ccccc2)c1)C(N)=O [Compound 2]
MIC, Gram-negative, E. coli (E. coli (ATCC 25922)): 6 to 12.5 µg/mL | MIC, Gram-positive, MRSA [2]: 6 to 12.5 µg/mL

O=C(O)c1cn(C2CC2)c2cc(N3CCNCC3)c(F)cc2c1=O [Ciprofloxacin, reference compound]
MIC ([1]; Staphylococcus epidermidis, MRSE, 18 h, read-out: MIC, Gram-positive, MRSE): 0.75 to 1.5 µg/mL (≈ 2.26 to 4.53 µM) | MIC (E. coli (ATCC 25922); Escherichia coli, ATCC25922, 18 h, read-out: MIC, Gram-negative, E. coli): 0.75 to 1.5 µg/mL (≈ 2.26 to 4.53 µM) | MIC ([2]; Staphylococcus aureus, ATCC33591|MRSA, 18 h, read-out: MIC, Gram-positive, MRSA): 0.75 to 1.5 µg/mL (≈ 2.26 to 4.53 µM) | MIC ([3]; Pseudomonas aeruginosa, ATCC27853, 18 h, read-out: MIC, Gram-negative, P. aeruginosa): 1.5 to 3 µg/mL (≈ 4.53 to 9.05 µM)

CCCCCCCCCCCC(=O)NCCCC[C@H](NC(=O)c1cc(NC(=O)CN(C[C@H](CCCCN)NC(=O)[C@@H](N)CCCCN)S(=O)(=O)c2ccc(Cl)cc2)cc(NC(=O)CN(C[C@H](CCCCN)NC(=O)[C@@H](N)CCCCN)S(=O)(=O)c2ccc(Cl)cc2)c1)C(N)=O [Compound 17]
Membrane depolarization of E. coli, DiSC3(5) fluorescence (E. coli [4]): dramatic enhancement of fluorescence intensity | Time to complete killing of E. coli (E. coli [5]): ≤ 6 h | HPLC retention time (RT), estimate of amphiphilicity [6]: 19.70 min | Inhibition of biofilm formation of MRSA (MRSA [7]): ~50% | Inhibition of biofilm formation of E. coli (E. coli [8]): around 40% | Membrane depolarization of MRSA, DiSC3(5) fluorescence (MRSA [9]): dramatic enhancement of fluorescence intensity | Membrane integrity of E. coli by DAPI/PI fluorescence (E. coli [10]): compromised | Membrane integrity of MRSA by DAPI/PI fluorescence (MRSA [11]): compromised | Permeabilization of E. coli outer membrane (NPN uptake) (E. coli [12]): more than 50% | Time to complete killing of MRSA (MRSA [13]; 2 × MIC): ≤ 6 h | Time to eradicate MRSA (MRSA [13]; 8 × MIC): roughly 2 h | E. coli cell membrane morphology by TEM (E. coli [14]): membranes have been damaged | MIC, Gram-positive, MRSE [1]: 3 to 6 µg/mL | MIC, Gram-negative, E. coli (E. coli (ATCC 25922)): 3 to 6 µg/mL | MRSA cell membrane morphology by TEM (MRSA [15]): membranes have been damaged | MIC, Gram-positive, MRSA [2]: 3 to 6 µg/mL | MIC, Gram-negative, P. aeruginosa [3]: 3 to 6 µg/mL
